# Laboratory results published in ChEMBL document CHEMBL3603782, “Antimalarial benzoheterocyclic 4-aminoquinolines: Structure-activity relationship, in vivo evaluation, mechanistic and bioactivation studies” (Bioorg Med Chem, 2015).
# Tests used:
# Plasmodium falciparum [1] = test: Antiplasmodial activity against chloroquine-sensitive Plasmodium falciparum NF54 infected in human erythrocytes after 48 hrs by [3H]-hypoxanthine incorporation assay; format: functional, organism-based
# How it was run: (§1)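 Modified [3H]-hypoxanthine incorporation assay against P. falciparum NF54 (sensitive) and K1 (multidrug-resistant). Values are means of ≥2 or ≥3 independent experiments. The resistance index is the K1 IC50 divided by the NF54 IC50.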
# [2] = Inhibition of beta haematin formation at 1000 uM after 5 to 6 hrs by pyridine-ferrichrome method; format: physicochemical
# How it was run: (§2)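 Modified β-haematin inhibition assay. Compounds from DMSO stocks, 0–1000 µM final, in duplicate. NP-40 added (30.55 µM). Haematin suspension added to give 0.5 M acetate pH 4.8 and 100 µM haematin, then incubated 5–6 h at 37 °C. Free haeme detected with pyridine/H2O/acetone/0.2 M HEPES pH 7.4 reagent (final pyridine ~5% v/v) plus acetone, and absorbance read.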
# Plasmodium falciparum [3] = test: Antiplasmodial activity against multidrug-resistant Plasmodium falciparum K1 infected in human erythrocytes after 48 hrs by [3H]-hypoxanthine incorporation assay; format: functional, organism-based; how it was run: as §1
# CHO = test: Cytotoxicity against CHO cells by MTT assay; format: cell-based; conditions: Cricetulus griseus
# How it was run: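 CHO cells, MTT assay. Stocks 20 mg/mL in DMSO, diluted in complete medium; undissolved samples tested as suspensions. Emetine served as reference (10-fold dilutions, 6 concentrations, lowest 0.001 µg/mL). IC50 derived from full dose–response curves by non-linear fitting.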
# Plasmodium falciparum [4] = test: Resistance index, ratio of IC50 for multidrug-resistant Plasmodium falciparum K1 to IC50 for Plasmodium falciparum W2; format: functional
# [5] = Stability of the compound by methoxylamine trapping method; format: physicochemical
# [6] = Stability of the compound by potassium cyanide trapping method; format: physicochemical
# [7] = Metabolic stability in BALB/c mouse liver microsomes assessed as compound remaining at […] after 30 mins by HPLC-MS/MS analysis in presence of NADPH; format: ADME; conditions: read-out: Stability
# [8] = Lipophilicity, log P of the compound; format: physicochemical; conditions: octanol/water
# Plasmodium berghei [9] = test: Antimalarial activity against GFP-transfected Plasmodium berghei ANKA infected in mouse assessed as reduction in parasitemia at 50 mg/kg, po qd administered for 4 days measured on day 4 post last dose by flow cytometric analysis relative to control; format: functional; parameters: scale not given: the % may be the effect or the level left
# [10] = Metabolic stability in human liver microsomes assessed as compound remaining at […] after 30 mins by HPLC-MS/MS analysis in presence of NADPH; format: ADME; conditions: read-out: Stability
# [11] = Selectivity index, ratio of IC50 for CHO cells to IC50 for chloroquine-sensitive Plasmodium falciparum NF54; format: toxicity, cell-based; conditions: hamster, read-out: Ratio IC50
# Plasmodium berghei [12] = test: Antimalarial activity against GFP-transfected Plasmodium berghei ANKA infected in mouse assessed as mean survival days at 50 mg/kg, po qd administered for 4 days; format: functional
# How it was run: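 Mice (n = 3) infected with GFP-transfected P. berghei ANKA. Compound given orally, dissolved in a vehicle containing ethanol and diluted 10× with water. Multi-dose arms were dosed once daily on four consecutive days (4, 24, 48, 72 h post-infection). Parasitaemia was measured by flow cytometry, detection limit 0.1%. Activity is % reduction relative to controls. Survival was followed for 30 days.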
# Plasmodium falciparum [13] = test: Resistance index, ratio of IC50 for multidrug-resistant Plasmodium falciparum K1 to IC50 for chloroquine-sensitive Plasmodium falciparum NF54; format: functional; how it was run: as §1
# [14] = Inhibition of beta haematin formation after 5 to 6 hrs by pyridine-ferrichrome method; format: physicochemical; how it was run: as §2
# [15] = Drug metabolism assessed as ratio of sum of compound adduct peak area to clozapine adduct peak area by GSH trapping method; format: physicochemical
SMILES,IC50 (Plasmodium falciparum [1]),IC50 (Plasmodium falciparum [3]),IC50 (CHO),Ratio IC50 (Plasmodium falciparum [4]),logP [8],selectivity ratio [11],Ratio IC50 (Plasmodium falciparum [13]),IC50 [14],further results
CN(C)CCCNc1nc2cc([N+](=O)[O-])ccc2o1,> 20000 nM,11000 nM,,,,,,,inhibition (INH) [2]: Not Active
CC[C@H]1CN2CCc3cc(OC)c(OC)cc3[C@@H]2C[C@@H]1C[C@H]1NCCc2cc(OC)c(OC)cc21 [EMETINE],,,0.104 µM,,,,,,
Clc1ccc2c(Nc3ccc(NCCN4CCCC4)nc3)ccnc2c1,,,,4.38,,,,,
O=[N+]([O-])c1ccc2oc(NCCc3ccccn3)nc2c1,> 20000 nM,> 20000 nM,,,,,,,inhibition (INH) [2]: Not Active
CCNc1nc2cc(Nc3ccnc4cc(Cl)ccc34)ccc2[nH]1,,,,0.5,,,,,Stability [5]: Unstable; Stability [6]: Unstable
Clc1ccc2c(Nc3ccc4oc(NCCN5CCCCC5)nc4c3)ccnc2c1,10 nM,24 nM,7.58 µM,,4.11,758,2.4,89 µM,remaining at 0.5 h [7]: 41%; Activity (Plasmodium berghei [9]): 99.9%; remaining at 0.5 h [10]: 71%; MSD (Plasmodium berghei [12]): 27 days
Clc1cccc(CNc2nc3cc(Nc4ccnc5cc(Cl)ccc45)ccc3o2)c1,124 nM,223 nM,25.7 µM,,5.7,207,1.8,27.1 µM,
Clc1ccc2c(Nc3ccc4oc(N5CCN(c6ccccc6)CC5)nc4c3)ccnc2c1,274 nM,875 nM,28.7 µM,,6.05,105,3.19,29.6 µM,
CCN(CC)CCCNc1nc2cc(Nc3ccnc4cc(Cl)ccc34)ccc2o1,14 nM,85 nM,6.37 µM,,4.12,455,6.07,165 µM,remaining at 0.5 h [7]: 70%; remaining at 0.5 h [10]: 70%
Clc1ccc2c(Nc3ccc4sc(NCCN5CCCCC5)nc4c3)ccnc2c1,,,,0.54,,,,,Ratio [15]: 0.88
CN1CCN(c2nc3cc(Nc4ccnc5cc(Cl)ccc45)ccc3o2)CC1,51 nM,99 nM,> 240 µM,,3.9,,1.94,71.7 µM,remaining at 0.5 h [7]: 18%; remaining at 0.5 h [10]: 61%
Clc1ccc2c(Nc3ccc4sc(NCCN5CCOCC5)nc4c3)ccnc2c1,,,,0.63,,,,,Ratio [15]: 1.13
O=C1CCCN1CCCNc1nc2cc(Nc3ccnc4cc(Cl)ccc34)ccc2o1,1880 nM,773 nM,29.6 µM,,2.88,15.8,0.41,97.5 µM,
CCN(CC)c1nc2cc(Nc3ccnc4cc(Cl)ccc34)ccc2o1,512 nM,1380 nM,229 µM,,4.78,448,2.69,50.7 µM,
CCNc1nc2cc(Nc3ccnc4cc(Cl)ccc34)ccc2o1,466 nM,,,1.88,3.75,,2.15,80.2 µM,remaining at 0.5 h [7]: 1%; remaining at 0.5 h [10]: 81%; Stability [5]: Unstable; Stability [6]: Unstable
Clc1ccc2oc(N3CCN(c4ccccc4)CC3)nc2c1,> 20000 nM,> 20000 nM,,,,,,,inhibition (INH) [2]: Not Active
Clc1ccc2c(Nc3ccc4[nH]c(NCCN5CCCCC5)nc4c3)ccnc2c1,,,,0.02,,,,,
Clc1ccc2c(Nc3ccc4oc(NCc5ccccn5)nc4c3)ccnc2c1,406 nM,883 nM,> 240 µM,,,,2.17,106 µM,
CC(C)(C)Nc1nc2cc(Nc3ccnc4cc(Cl)ccc34)ccc2s1,,,,0.79,,,,,Ratio [15]: 0.74; Stability [5]: Unstable; Stability [6]: Unstable
